{"source": "paper PMC3129651", "about": "(Pharmaceutical research, 2010)", "key": {"[1]": {"system": "suspended rat hepatocytes", "test": "Preliminary uptake time course in suspended rat hepatocytes sampling over 60min"}, "[2]": {"details": "cited from earlier work"}, "[3]": {"details": "rats, 0.25 mCi dose, 30 min after intravenous administration; cited from earlier work"}, "[4]": {"system": "WT rat sandwich-cultured hepatocytes", "test": "20-min efflux study in day 4 WT rat sandwich-cultured hepatocytes", "type": "in vitro ADME", "summary_of_the_method": "(§1)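 Male Wistar WT or Mrp2-deficient TR⁻ rat hepatocytes were seeded on collagen I 6-well plates (~1.5 × 10^6 cells/well TR, 1.75 × 10^6 WT), overlaid with Matrigel and used on day 4. They were preloaded for 20 min at 37°C with 99mTc probe (5 μCi/mL) in standard HBSS. Efflux then ran 20 min at 37°C in standard (basolateral) or Ca2+-free HBSS (basolateral + canalicular), with 100 μM MK571, 20 μM GF120918 or 0.6% DMSO. Decay-corrected gamma counts of medium and lysate were taken, and efflux was expressed as % of preloaded mass. n=4 WT, 3 TR livers, triplicate.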"}, "[5]": {"system": "TR^− rat sandwich-cultured hepatocytes", "type": "in vitro ADME", "summary_of_the_method": "as §1"}, "[6]": {"system": "human sandwich-cultured hepatocytes", "test": "20-min efflux study in day 7 human sandwich-cultured hepatocytes", "type": "in vitro ADME"}, "OATP1B3": {"system": "OATP1B3", "details": "inhibition of OATP1B3; cited from earlier work"}, "Oat2": {"biological_target": "T1, Oat2 (Rattus norvegicus, UniProt Q5RLM2)", "T1 sequence (Q5RLM2 1-535)": "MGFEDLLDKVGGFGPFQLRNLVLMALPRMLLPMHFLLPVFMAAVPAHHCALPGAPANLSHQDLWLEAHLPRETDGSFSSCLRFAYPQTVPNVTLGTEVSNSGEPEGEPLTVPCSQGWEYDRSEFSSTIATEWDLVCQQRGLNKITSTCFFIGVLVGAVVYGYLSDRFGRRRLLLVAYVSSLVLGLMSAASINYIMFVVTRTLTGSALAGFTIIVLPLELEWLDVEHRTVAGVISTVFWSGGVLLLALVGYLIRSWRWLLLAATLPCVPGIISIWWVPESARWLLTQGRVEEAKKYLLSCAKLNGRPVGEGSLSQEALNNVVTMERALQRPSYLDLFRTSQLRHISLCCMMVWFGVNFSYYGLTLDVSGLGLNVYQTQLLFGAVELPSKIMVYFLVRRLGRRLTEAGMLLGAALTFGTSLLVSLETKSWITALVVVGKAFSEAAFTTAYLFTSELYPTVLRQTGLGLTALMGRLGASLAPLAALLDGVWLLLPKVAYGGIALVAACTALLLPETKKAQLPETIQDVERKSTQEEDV", "test": "3H-PAH uptake over 60 min in freshly isolated rat hepatocytes", "type": "in vitro ADME", "details": "50μM MK571 in the incubation medium"}, "[7]": {"system": "suspended rat hepatocytes"}, "[8]": {"system": "suspended WT rat hepatocytes", "type": "in vitro ADME", "details": "99mTc-MEB 5μCi/mL, 20μM rifamycin SV, 20μM glycyrrhizic acid, 200μM clonidine, 10μM desipramine, 5μM decynium 22, 10μM ketoprofen"}, "[9]": {"system": "suspended human hepatocytes", "type": "in vitro ADME", "details": "99mTc-MEB 5μCi/mL, 20μM rifamycin SV, 200μM clonidine, 10μM desipramine, 5μM decynium 22, 10μM ketoprofen"}, "Oct [10]": {"system": "Oct", "type": "in vitro ADME", "details": "suspended rat hepatocytes, 14C-TEA 20μM, 20μM glycyrrhizic acid; for initial 14C-TEA uptake in the presence of inhibitor: 200μM clonidine, 10μM desipramine"}, "Oatp [11]": {"system": "Oatp", "type": "in vitro ADME", "details": "suspended WT rat hepatocytes; 3H-E217G 1μM; inhibitor 20μM"}, "OATP [12]": {"system": "OATP", "test": "Initial uptake of 3H-E217G in suspended human hepatocytes with inhibitors", "type": "in vitro ADME", "details": "3H-E217G 1μM, 20μM rifamycin SV"}, "OCT [13]": {"system": "OCT", "test": "Initial uptake of 14C-TEA in suspended human hepatocytes with inhibitors", "type": "in vitro ADME", "details": "14C-TEA 20μM, 5μM decynium 22"}, "[14]": {"system": "WT sandwich-cultured rat hepatocytes", "test": "10-min accumulation study", "type": "in vitro ADME", "details": "2μM GF120918; siNT- and siBcrp-infected rat SCH"}, "[15]": {"details": "control WT rat SCH, 5μCi/mL, 20min preload"}, "[16]": {"details": "TR- rat SCH, 5μCi/mL, 20min preload"}, "[17]": {"details": "human SCH, control, 5μCi/mL, 20min preload"}}, "note": "pKi: −log10 of the molar value. Entries after “also recorded” stand apart in the source; their conditions may differ. Counter-ions that a name gives are not always drawn. Like-named read-outs stand apart in the source and are kept apart here.", "data": [{"smiles": "CC[N+](CC)(CC)CC", "note": "[^14C-TEA, tetraethylammonium]", "values": [{"measurement": "linear range of uptake", "setting": "[1]", "value": 5, "unit": "min"}]}, {"smiles": "Cc1cc(C)c(NC(=O)CN(CC(=O)[O-])CC(=O)[O-])c(C)c1Br.Cc1cc(C)c(NC(=O)CN(CC(=O)[O-])CC(=O)[O-])c(C)c1Br.[99Tc+4]", "note": "[^99mTc-MEB, ^99mTechnetium-mebrofenin]", "values": [{"measurement": "dose recovered in bile", "setting": "[2]; 2.3mCi dose intravenously, healthy human subjects, within 180 min", "value": "~ 84%"}, {"measurement": "dose recovered in urine", "setting": "[2]; after 24 hours in humans", "value": "~ 1.5 % of the dose"}, {"measurement": "dose taken up by the liver", "setting": "[2]; humans", "value": "More than 98%"}, {"measurement": "hepatic excretion half-life", "setting": "[2]; humans", "value": 16, "unit": "min"}, {"measurement": "dose recovered in the liver", "setting": "[3]", "value": "~ 95%"}, {"measurement": "basolateral efflux over 20 min", "setting": "[4]; [15]", "value": "25.0±6.7 % of total preloaded mass"}, {"measurement": "canalicular efflux over 20 min", "setting": "[4]; [15]", "value": "15.3±5.7 % of total preloaded mass"}, {"measurement": "hepatocellular content in cell lysate at the end of the 20-min efflux experiment, Rat Inhibitor", "setting": "[4]; day 4 WT rat SCH, Inhibitor = 100μM MK571 for 99mTc-MEB and 20μM GF120918 for 99mTc-MIBI", "value": "63.4 ± 4.8% of the total substrate mass preloaded"}, {"measurement": "fraction of basolateral efflux", "setting": "[4]; rat SCH", "value": "62.0 % of total efflux"}, {"measurement": "fraction of canalicular efflux", "setting": "[4]; rat SCH", "value": "38.0 % of total efflux"}, {"measurement": "total efflux", "setting": "[4]; rat SCH, 20-min efflux study design", "value": "40.3±5.4", "unit": "%"}, {"measurement": "basolateral efflux over 20 min", "setting": "[5]; [16]", "value": "31.8±6.2 % of total preloaded mass"}, {"measurement": "canalicular efflux over 20 min", "setting": "[5]; [16]", "value": "negligible; also recorded: completely ablated"}, {"measurement": "hepatocellular content in cell lysate at the end of the 20-min efflux experiment, Rat TR-", "setting": "[5]; day 4 TR- rat SCH, n=3", "value": "78.8 ± 13.2% of the total substrate mass preloaded"}, {"measurement": "canalicular efflux, human compared to rat SCH", "setting": "[6]; 20-min efflux", "value": "~ 3 fold"}, {"measurement": "hepatocellular content in cell lysate at the end of the 20-min efflux experiment, Human Inhibitor", "setting": "[6]; day 7 human SCH, Inhibitor = 100μM MK571 for 99mTc-MEB and 20μM GF120918 for 99mTc-MIBI", "value": "27.7 ± 0.4% of the total substrate mass preloaded"}, {"measurement": "fraction of basolateral efflux", "setting": "[6]; human SCH", "value": "26.7 % of total efflux"}, {"measurement": "fraction of canalicular efflux", "setting": "[6]; human SCH", "value": "73.3 % of total efflux"}, {"measurement": "total efflux", "setting": "[6]; human SCH, 20-min efflux study design", "value": "62.4±8.0", "unit": "%"}, {"measurement": "basolateral efflux over 20 min", "setting": "[6]; [17]", "value": "16.7±0.6 % of total preloaded mass"}, {"measurement": "canalicular efflux over 20 min", "setting": "[6]; [17]", "value": "45.8±8.6 % of total preloaded mass"}, {"measurement": "linear range of uptake", "setting": "[1]", "value": 1.5, "unit": "min"}]}, {"smiles": "CN(C)C(=O)CCSC(SCCC(=O)O)c1cccc(/C=C/c2ccc3ccc(Cl)cc3n2)c1", "note": "(stereo not shown) [MK571, MK-571 sodium salt]", "values": [{"measurement": "pKi", "setting": "OATP1B3", "value": 6.22}, {"measurement": "effect of inhibitor on 3H-PAH uptake", "setting": "Oat2", "value": "not significantly influenced"}]}, {"smiles": "C[C@]12CC[C@@H]3c4ccc(O)cc4CC[C@H]3[C@@H]1CC[C@@H]2O[C@@H]1O[C@H](C(=O)O)[C@@H](O)[C@H](O)[C@H]1O", "note": "[^3H-E217G, Estradiol-17-β-D-glucuronide]", "values": [{"measurement": "linear range of uptake", "setting": "[7]", "value": 2.5, "unit": "min"}]}, {"smiles": "Clc1cccc(Cl)c1N=C1NCCN1", "note": "[clonidine]", "values": [{"measurement": "initial 99mTc-MEB uptake in the presence of inhibitor", "setting": "[8]", "value": "marginal effects"}, {"measurement": "initial 99mTc-MEB uptake in the presence of inhibitor", "setting": "[9]", "value": "marginal effects"}, {"measurement": "initial 14C-TEA uptake in the presence of inhibitor", "setting": "Oct [10]", "value": "23.7 % of control"}]}, {"smiles": "CO[C@H]1/C=C/O[C@@]2(C)Oc3c(C)c(O)c4c(O)c(cc(O)c4c3C2=O)NC(=O)/C(C)=C\\C=C\\[C@H](C)[C@H](O)[C@@H](C)[C@@H](O)[C@@H](C)[C@H](OC(C)=O)[C@@H]1C", "note": "[rifamycin SV]", "values": [{"measurement": "initial 3H-E217G uptake in the presence of inhibitor", "setting": "Oatp [11]", "value": "15.5 % of control"}, {"measurement": "initial 99mTc-MEB uptake in the presence of inhibitor", "setting": "[8]", "value": "20.7 % of control"}, {"measurement": "initial 99mTc-MEB uptake in the presence of inhibitor", "setting": "[9]", "value": "35.4 % of control"}, {"measurement": "initial 3H-E217G uptake in the presence of inhibitor", "setting": "OATP [12]", "value": "51.5 % of control"}]}, {"smiles": "CC1(C)[C@@H](O[C@H]2O[C@H](C(=O)O)[C@@H](O)[C@H](O)[C@H]2O[C@@H]2O[C@H](C(=O)O)[C@@H](O)[C@H](O)[C@H]2O)CC[C@]2(C)[C@H]3C(=O)C=C4[C@@H]5C[C@@](C)(C(=O)O)CC[C@]5(C)CC[C@@]4(C)[C@]3(C)CC[C@@H]12", "note": "[glycyrrhizic acid]", "values": [{"measurement": "initial 3H-E217G uptake in the presence of inhibitor", "setting": "Oatp [11]", "value": "23.8 % of control"}, {"measurement": "initial 99mTc-MEB uptake in the presence of inhibitor", "setting": "[8]", "value": "39.5 % of control"}, {"measurement": "reduction of 14C-TEA uptake compared to control", "setting": "Oct [10]", "value": 62.1, "unit": "%"}, {"measurement": "initial 14C-TEA uptake in the presence of inhibitor", "setting": "Oct [10]", "value": "37.9 % of control"}]}, {"smiles": "CCN1/C(=C/c2ccc3ccccc3[n+]2CC)C=Cc2ccccc21.[I-]", "note": "[decynium 22]", "values": [{"measurement": "initial 99mTc-MEB uptake in the presence of inhibitor", "setting": "[8]", "value": "marginal effects"}, {"measurement": "initial 99mTc-MEB uptake in the presence of inhibitor", "setting": "[9]", "value": "marginal effects"}, {"measurement": "initial 14C-TEA uptake in the presence of inhibitor", "setting": "OCT [13]", "value": "54.2 % of control"}]}, {"smiles": "COc1cc2c(cc1OC)CN(CCc1ccc(NC(=O)c3cccc4c(=O)c5cccc(OC)c5[nH]c34)cc1)CC2", "note": "[GF120918, N-(4-[2-(1,2,3,4-tetrahydro-6,7-dimethoxy-2-isoquinolinyl)ethyl]-phenyl)-9,10-dihydro-5-methoxy-9-oxo-4-acridine carboxamide]", "values": [{"measurement": "decrease of 99mTc-MIBI basolateral efflux", "setting": "[4]; rat SCH, GF120918 20μM", "value": "~ 2.3 fold"}, {"measurement": "decrease of 99mTc-MIBI canalicular efflux", "setting": "[4]; rat SCH, GF120918 20μM", "value": 1.5, "unit": "fold"}, {"measurement": "effect on 99mTc-MIBI BEI and in vitro Clbiliary (biliary excretion)", "setting": "[14]", "value": "ablated; also recorded: inhibited completely"}, {"measurement": "increase in hepatocellular accumulation (cells only) of 99mTc-MIBI", "setting": "[14]", "value": "~ 2 fold"}, {"measurement": "decrease of 99mTc-MIBI basolateral efflux", "setting": "[6]; human SCH, GF120918 20μM", "value": "~ 2.9 fold"}, {"measurement": "decrease of 99mTc-MIBI canalicular efflux", "setting": "[6]; human SCH, GF120918 20μM", "value": 2.1, "unit": "fold"}]}]}
